Here are results for one compound from ChEMBL document CHEMBL3045555, “Structure elucidation and antifungal activity of an anthracycline antibiotic, daunomycin, isolated from Actinomadura roseola” (J Agric Food Chem, 2000).

The source made the active and inactive calls. The calls are words filed in the database; no cut-off is given here.

Assay [1] relates to Phytophthora capsici. The experiment in a line: Antifungal activity against Phytophthora capsici in pepper plants assessed as decrease in Phytophthora blight disease at 100 ug/ml. In kind it is functional, organism-based. Put shortly:
(§1)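 Pepper plants raised at 28 °C with 16 h light per day. Antibiotic in methanol, diluted, was sprayed onto plants at first-branch stage 1 day before inoculation. Stems were slit 1 cm above soil and covered with cotton soaked in 1 × 105 zoospores mL-1 P. capsici, then taped. Disease was rated daily on a 0–5 severity scale; values are means of 10 plants per treatment.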

The subject of assay [2] is Phytophthora capsici. Kind of assay: Antifungal activity against Phytophthora capsici in pepper plants assessed as decrease in Phytophthora blight disease at 50 ug/ml. The assay is classed as functional, organism-based. In a few lines: as §1

Regarding `COCC(=O)N(c1c(C)cccc1C)C(C)C(=O)OC` (configuration not stated), the outcome in the assay with Phytophthora capsici [1] and in the assay on Phytophthora capsici [2] was Active.
